The record followed here is ChEMBL document CHEMBL1135421, “2-(Anilinomethyl)imidazolines as alpha1 adrenergic receptor agonists: the discovery of alpha1a subtype selective 2'-alkylsulfonyl-substituted analogues” (J Med Chem, 2002).

Each structure is given as a SMILES string. A value given as a limit tells only on which side of the number the result lay.

The target of test [1] is T1, Alpha-2C adrenergic receptor (Homo sapiens) (UniProt P18825).
T1 sequence (whole entry): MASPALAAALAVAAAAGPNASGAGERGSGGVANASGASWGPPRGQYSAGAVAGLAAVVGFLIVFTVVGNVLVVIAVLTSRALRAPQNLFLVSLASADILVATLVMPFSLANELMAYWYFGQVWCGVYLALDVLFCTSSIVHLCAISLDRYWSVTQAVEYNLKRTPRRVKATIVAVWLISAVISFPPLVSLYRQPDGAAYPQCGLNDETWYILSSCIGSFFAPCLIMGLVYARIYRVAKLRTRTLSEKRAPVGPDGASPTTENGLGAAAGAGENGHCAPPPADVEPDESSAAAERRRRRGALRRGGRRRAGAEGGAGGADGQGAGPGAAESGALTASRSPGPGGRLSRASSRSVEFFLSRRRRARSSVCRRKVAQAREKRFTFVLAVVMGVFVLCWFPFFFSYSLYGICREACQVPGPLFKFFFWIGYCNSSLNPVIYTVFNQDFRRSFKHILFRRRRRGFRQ
Nature of the test: Efficacy as percentage of the maximal effect observed for nonselective agonist UK-14304 in CHO cells expressing human Alpha-2A adrenergic receptor. The class given is functional, cell-based. The method in brief:
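Human α2A receptor in CHO cells, cAMP assay. Cells were preincubated with compound or UK14304 for 30 min at 37 °C with IBMX 300 μM. […] Efficacy is relative to the UK14304 maximum.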

The target in test [2] is T1, Alpha-2C adrenergic receptor (Homo sapiens). The test is described as follows: Agonist potency at Alpha-2C adrenergic receptor assayed in CHO cells expressing human Alpha-2C adrenergic receptor. The test is classed as functional, cell-based.
Test [3] addresses T2, Alpha-2A adrenergic receptor (Homo sapiens) (UniProt P08913).
T2 sequence (whole entry): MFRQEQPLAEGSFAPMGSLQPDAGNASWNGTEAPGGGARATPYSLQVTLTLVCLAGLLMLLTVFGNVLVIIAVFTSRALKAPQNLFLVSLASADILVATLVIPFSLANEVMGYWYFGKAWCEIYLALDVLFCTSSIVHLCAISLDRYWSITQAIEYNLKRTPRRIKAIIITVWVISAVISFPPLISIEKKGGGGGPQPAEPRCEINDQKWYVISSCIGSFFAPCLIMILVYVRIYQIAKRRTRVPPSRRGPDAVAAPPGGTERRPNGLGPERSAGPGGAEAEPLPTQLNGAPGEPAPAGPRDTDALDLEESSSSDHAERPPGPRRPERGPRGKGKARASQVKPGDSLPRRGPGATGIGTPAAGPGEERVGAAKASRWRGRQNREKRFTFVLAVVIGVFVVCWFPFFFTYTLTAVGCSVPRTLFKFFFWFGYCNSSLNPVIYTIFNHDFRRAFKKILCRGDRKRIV
Nature of the test: Agonist potency at Alpha-2A adrenergic receptor assayed in CHO cells expressing human alpha-2a. The test is classed as functional, cell-based.

Test [4] concerns the target T3, Alpha-1B adrenergic receptor (Homo sapiens, UniProt P35368).
T3 sequence (P35368 whole entry): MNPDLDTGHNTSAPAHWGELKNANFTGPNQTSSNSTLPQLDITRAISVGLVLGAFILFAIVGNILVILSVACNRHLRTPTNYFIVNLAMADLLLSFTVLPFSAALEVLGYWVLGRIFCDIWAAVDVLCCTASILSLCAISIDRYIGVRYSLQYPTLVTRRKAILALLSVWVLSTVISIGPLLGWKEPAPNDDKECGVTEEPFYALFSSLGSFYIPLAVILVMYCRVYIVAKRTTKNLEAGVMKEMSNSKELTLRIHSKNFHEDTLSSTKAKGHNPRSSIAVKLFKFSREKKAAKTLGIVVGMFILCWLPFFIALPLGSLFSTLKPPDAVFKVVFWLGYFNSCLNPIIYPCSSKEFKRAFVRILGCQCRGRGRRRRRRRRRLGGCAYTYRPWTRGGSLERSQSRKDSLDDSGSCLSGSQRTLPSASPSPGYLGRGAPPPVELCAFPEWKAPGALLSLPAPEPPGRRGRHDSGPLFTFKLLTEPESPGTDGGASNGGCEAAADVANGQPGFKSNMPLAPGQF
The test is described as follows: Agonist potency at alpha-1b adrenoceptors assayed in rat-1 fibroblasts expressing human alpha-1b. The test is classed as functional. The gist of the method:
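Rat-1 fibroblasts expressing human α1a/α1b/α1d, grown in DMEM with 10% heat-inactivated FBS and 0.6 mg/mL G418, plated 6000 cells/well and cultured 48 h at 37 °C. Loaded 2 h at 37 °C with Calcium Green (4 μM), 0.2% pluronic acid and 2.5 mM probenecid in HEPES buffer pH 7.4. FLIPR read at room temperature: 10 s baseline, then 50 s after compound. 11-point curves as % of 40 μM phenylephrine response, top concentration typically 5 μM.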

For test [5], the target named is T4, Alpha-2A adrenergic receptor (Homo sapiens, UniProt P08913).
T4 sequence (P08913 whole entry): T2 sequence (whole entry)
Nature of the test: Agonist potency at Alpha-2A adrenergic receptor assayed in CHO cells expressing human alpha 2a. The class given is functional, cell-based.

Test [6] has as its target T3, Alpha-1B adrenergic receptor. Nature of the test: Agonist potency at alpha-1b adrenoceptors assayed in rat-1 fibroblasts expressing human Alpha-1B adrenergic receptor. The test is classed as functional. The method in brief:
(§1)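 Human α1a, α1b or α1d receptors expressed in Rat-1 fibroblasts (DMEM, 10% heat-inactivated FBS, 0.6 mg/mL G418). Cells were plated at 6000/well and grown 48 h at 37 °C. They were loaded 2 h at 37 °C with Calcium Green (4 μM), pluronic acid 0.2% and probenecid 2.5 mM in HEPES buffer pH 7.4, then read by FLIPR at room temperature: 10 s baseline, 50 s after compound. 11-point curves were expressed as % of the 40 μM phenylephrine response; top concentration typically 5 μM.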

In test [7] the target is T5, Alpha-1D adrenergic receptor (Homo sapiens, UniProt P25100).
T5 sequence (P25100 whole entry): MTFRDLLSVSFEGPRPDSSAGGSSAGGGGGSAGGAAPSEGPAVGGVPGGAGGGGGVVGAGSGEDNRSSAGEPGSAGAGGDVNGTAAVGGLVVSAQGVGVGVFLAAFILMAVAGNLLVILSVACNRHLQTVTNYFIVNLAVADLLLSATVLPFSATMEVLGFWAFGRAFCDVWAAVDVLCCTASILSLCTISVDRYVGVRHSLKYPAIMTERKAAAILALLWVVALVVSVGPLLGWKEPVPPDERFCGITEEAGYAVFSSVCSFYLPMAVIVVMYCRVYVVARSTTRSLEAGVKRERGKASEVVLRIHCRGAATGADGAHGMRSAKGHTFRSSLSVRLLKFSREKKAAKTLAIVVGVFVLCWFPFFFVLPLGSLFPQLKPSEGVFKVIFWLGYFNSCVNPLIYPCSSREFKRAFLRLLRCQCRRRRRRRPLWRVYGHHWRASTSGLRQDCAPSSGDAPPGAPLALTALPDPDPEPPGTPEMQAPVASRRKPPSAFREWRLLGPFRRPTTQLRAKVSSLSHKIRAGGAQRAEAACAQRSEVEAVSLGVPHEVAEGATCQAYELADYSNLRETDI
The test is described as follows: Agonist potency at aAlpha-1D adrenergic receptor assayed in rat-1 fibroblasts expressing human Alpha-1D adrenergic receptor. The class given is functional. The gist of the method: as §1

`CC(C)S(=O)(=O)c1ccccc1NCC1=NCCN1` gave a Max in test [1] of 14%.
Take `CCCS(=O)(=O)c1ccccc1NCC1=NCCN1`: the pEC5 in test [2] is 5.5; in test [3], below 5.
In general, EC50 refers to the concentration at which the effect is half-maximal. Low readings indicate greater potency, high ones weaker potency. With `CSc1ccccc1NCC1=NCCN1`, the concentration giving a half-maximal response (EC50) was 2.19 nM in test [4] and 39.8 nM in test [5].
`CS(=O)(=O)c1cc(Cl)ccc1NCC1=NCCN1` gave a concentration giving a half-maximal response (EC50) in test [6] above 100000 nM.
`CS(=O)(=O)c1cc(F)ccc1NCC1=NCCN1` gave an EC50 in test [7] above 100000 nM.
